# What was measured:
# Mus musculus [1] = assay: Toxicity day evaluation was carried out on day 5 for animal dosed with 50 mg/kg compound; 5/5; type: organism-based; design: dose 50 mg/kg; details: in vivo
# Mus musculus [2] = assay: Body Weight Difference (BWD) of test animals administered with 200 mg/kg compound is determined on day 5 for P388 tumor cells; type: functional
# Outline: (§1)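 P388 leukaemia: about 10^6 cells in ascitic fluid inoculated ip on day 0 (CD2F1 mice). Compound given ip in normal saline as a freshly prepared solution or suspension, once daily on days 1–5. Treated-minus-control body weight difference in g, taken as day 5 minus day 1 weight. Groups of six.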
# Mus musculus [3] = assay: Ability of 50 mg/kg of compound to kill tumor cells in mice is expressed as the log of the tumor cell population at the onset of treatment minus the log of the tumor cell population at the end of treatment; type: functional
# Mus musculus [4] = assay: Ability of 100 mg/kg of compound to kill tumor cells in mice is expressed as the log of the tumor cell population at the onset of treatment minus the log of the tumor cell population at the end of treatment; type: functional
# Mus musculus [5] = assay: Body Weight Difference (BWD) of test animals administered with 100 mg/kg compound is determined on day 5 for P388 tumor cells; type: functional; outline: as §1
# Mus musculus [6] = assay: Toxicity day evaluation was carried out on day 5 for animal dosed with 200 mg/kg compound; 5/5; type: organism-based; design: dose 200 mg/kg; details: in vivo
# Mus musculus [7] = assay: Body Weight Difference (BWD) of test animals administered with 400 mg/kg compound is determined on day 5 for P388 tumor cells; type: functional; outline: as §1
# Mus musculus [8] = assay: Body Weight Difference (BWD) of test animals administered with 50 mg/kg compound is determined on day 5 for P388 tumor cells; type: functional; outline: as §1
# Mus musculus [9] = assay: Toxicity day evaluation was carried out on day 5 for animal dosed with 400 mg/kg compound; 4/5; type: organism-based; design: dose 400 mg/kg; details: in vivo
# Mus musculus [10] = assay: Toxicity day evaluation was carried out on day 5 for animal dosed with 100 mg/kg compound; 5/5; type: organism-based; design: dose 100 mg/kg; details: in vivo
# Mus musculus [11] = assay: Body Weight Difference (BWD) of test animals with P388 administered with 100 mg/kg compound is determined; type: functional; outline: as §1
# Mus musculus [12] = assay: Toxicity day evaluation was carried out on day 5 for animal dosed with 50 mg/kg compound. Number of animals in initial test groups were 5; type: organism-based; design: dose 50 mg/kg; details: in vivo
# Mus musculus [13] = assay: Body Weight Difference (BWD) of test animals with P388 administered with 200 mg/kg compound is determined; type: functional; outline: as §1
# Mus musculus [14] = assay: Toxicity day evaluation was carried out on day 5 for animal dosed with 100 mg/kg compound. Number of animals in initial test groups were 5; type: organism-based; design: dose 100 mg/kg; details: in vivo
# Mus musculus [15] = assay: Body Weight Difference (BWD) of test animals with P388 administered with 50 mg/kg compound is determined; type: functional; outline: as §1
# Mus musculus [16] = assay: Toxicity day evaluation was carried out on day 5 for animal dosed with 12.5 mg/kg compound. Number of animals in initial test groups were 5; type: organism-based; design: dose 12.5 mg/kg; details: in vivo
# Mus musculus [17] = assay: Body Weight Difference (BWD) of test animals with P388 administered with 12.5 mg/kg compound is determined; type: functional; outline: as §1
# Mus musculus [18] = assay: The percent of the median survival time of test mice compared to control mice is determined for mice administered with 12.5 mg/kg compound.; type: functional
# Mus musculus [19] = assay: Toxicity day evaluation was carried out on day 5 for animal dosed with 200 mg/kg compound. Number of animals in initial test groups were 5; type: organism-based; design: dose 200 mg/kg; details: in vivo
# Mus musculus [20] = assay: Toxicity day evaluation was carried out on day 5 for animal dosed with 25 mg/kg compound. Number of animals in initial test groups were 5; type: organism-based; design: dose 25 mg/kg; details: in vivo
# Mus musculus [21] = assay: Body Weight Difference (BWD) of test animals with P388 administered with 25 mg/kg compound is determined; type: functional; outline: as §1
# Mus musculus [22] = assay: Toxicity day evaluation was carried out on day 5 for animal dosed with 25 mg/kg compound; 5/5; type: organism-based; design: dose 25 mg/kg; details: in vivo
# Mus musculus [23] = assay: Toxicity day evaluation was carried out on day 5 for animal dosed with 12.5 mg/kg compound; 5/5; type: organism-based; design: dose 12.5 mg/kg; details: in vivo
# Mus musculus [24] = assay: The percent of the median survival time of test mice compared to control mice is determined for mice administered with 12.5 mg/kg compound; type: functional
# Mus musculus [25] = assay: The percent of the median survival time of test mice compared to control mice is determined for mice administered with 25 mg/kg compound; type: functional
# Mus musculus [26] = assay: The percent of the median survival time of test mice compared to control mice is determined for mice administered with 200 mg/kg compound; type: functional
# Mus musculus [27] = assay: Toxicity day evaluation was carried out on day 5 for animal dosed with 200 mg/kg compound. Number of animals in initial test groups were 6; type: organism-based; design: dose 200 mg/kg; details: in vivo
# Mus musculus [28] = assay: Toxicity day evaluation was carried out on day 5 for animal dosed with 50 mg/kg compound. Number of animals in initial test groups were 6; type: organism-based; design: dose 50 mg/kg; details: in vivo
# Mus musculus [29] = assay: Body Weight Difference (BWD) of test animals with P388 administered with 400 mg/kg compound is determined; type: functional; outline: as §1
# Mus musculus [30] = assay: Toxicity day evaluation was carried out on day 5 for animal dosed with 400 mg/kg compound. Number of animals in initial test groups were 6; type: organism-based; design: dose 400 mg/kg; details: in vivo
# Mus musculus [31] = assay: Ability of 25 mg/kg of compound to kill P388 tumor cells in mice is expressed as the log of the tumor cell population at the onset of treatment minus the log of the tumor cell population at the end of treatment.; type: functional
# Outline: (§2)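 P388 leukemia, 10^6 cells implanted ip on day 0. Drug given ip daily on days 1-5 as a saline suspension freshly prepared before injection. Log cell kill is computed from survival, with % T/C taken as median survival time of treated versus control mice.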
# Mus musculus [32] = assay: Ability of 50 mg/kg of compound to kill P388 tumor cells in mice is expressed as the log of the tumor cell population at the onset of treatment minus the log of the tumor cell population at the end of treatment.; type: functional; outline: as §2
# Mus musculus [33] = assay: Toxicity day evaluation was carried out on day 5 for animal dosed with 25 mg/kg compound. Number of animals in initial test groups were 6; type: organism-based; design: dose 25 mg/kg; details: in vivo
# Mus musculus [34] = assay: The percent of the median survival time of test mice compared to control mice is determined for mice administered with 25 mg/kg compound.; type: functional
# Mus musculus [35] = assay: Body Weight Difference (BWD) of test animals administered with 100 mg/kg compound is determined; type: functional
# Mus musculus [36] = assay: Toxicity day evaluation was carried out on day 5 for animal dosed with 100 mg/kg compound. Number of animals in initial test groups were 6; type: organism-based; design: dose 100 mg/kg; details: in vivo
# Mus musculus [37] = assay: The percent of the median survival time of test mice compared to control mice is determined for mice administered with 50 mg/kg compound; type: functional
# Mus musculus [38] = assay: Toxicity day evaluation was carried out on day 5 for animal dosed with 400 mg/kg compound; 6/6; type: organism-based; design: dose 400 mg/kg; details: in vivo
# Mus musculus [39] = assay: Ability of 25 mg/kg of compound to kill tumor cells in mice is expressed as the log of the tumor cell population at the onset of treatment minus the log of the tumor cell population at the end of treatment; type: functional
# Mus musculus [40] = assay: Toxicity day evaluation was carried out on day 5 for animal dosed with 100 mg/kg compound; 6/6; type: organism-based; design: dose 100 mg/kg; details: in vivo
# Mus musculus [41] = assay: The percent of the median survival time of test mice compared to control mice is determined for mice administered with 400 mg/kg compound; type: functional
# Mus musculus [42] = assay: Body Weight Difference (BWD) of test animals administered with 12.5 mg/kg compound is determined on day 5 for P388 tumor cells; type: functional; outline: as §1
# Mus musculus [43] = assay: Toxicity day evaluation was carried out on day 5 for animal dosed with 12.5 mg/kg compound; 6/6; type: organism-based; design: dose 12.5 mg/kg; details: in vivo
# Mus musculus [44] = assay: Toxicity day evaluation was carried out on day 5 for animal dosed with 25 mg/kg compound; 6/6; type: organism-based; design: dose 25 mg/kg; details: in vivo
# Mus musculus [45] = assay: Body Weight Difference (BWD) of test animals administered with 25 mg/kg compound is determined on day 5 for P388 tumor cells; type: functional; outline: as §1
# Mus musculus [46] = assay: Toxicity day evaluation was carried out on day 5 for animal dosed with 50 mg/kg compound; 6/6; type: organism-based; design: dose 50 mg/kg; details: in vivo
# Mus musculus [47] = assay: Ability of 200 mg/kg of compound to kill tumor cells in mice is expressed as the log of the tumor cell population at the onset of treatment minus the log of the tumor cell population at the end of treatment; type: functional
# Mus musculus [48] = assay: Toxicity day evaluation was carried out on day 5 for animal dosed with 200 mg/kg compound; 5/6; type: organism-based; design: dose 200 mg/kg; details: in vivo
# Mus musculus [49] = assay: The percent of the median survival time of test mice compared to control mice is determined for mice administered with 100 mg/kg compound; type: functional
structure (smiles),measurement,setting,value
CNC(=O)OCc1nc(SC)n(-c2ccccc2)c1COC(=O)NC,Survivors / animals tested,Mus musculus [1],5
same,BWD,Mus musculus [2],-3 g
same,KE,Mus musculus [3],0.6
same,KE,Mus musculus [4],0.17
same,BWD,Mus musculus [5],-1.6 g
same,Survivors / animals tested,Mus musculus [6],5
same,BWD,Mus musculus [7],-5.2 g
same,BWD,Mus musculus [8],-1.4 g
same,Survivors / animals tested,Mus musculus [9],4
same,Survivors / animals tested,Mus musculus [10],5
CNC(=O)OCc1nc(-c2ccccc2)n(C)c1COC(=O)NC,BWD,Mus musculus [11],-1 g
same,Survivors / animals tested,Mus musculus [12],5
same,BWD,Mus musculus [13],-2.2 g
same,Survivors / animals tested,Mus musculus [14],5
same,BWD,Mus musculus [15],-0.8 g
same,Survivors / animals tested,Mus musculus [16],5
same,BWD,Mus musculus [17],-0.2 g
same,T/C,Mus musculus [18],98%
same,Survivors / animals tested,Mus musculus [19],5
same,Survivors / animals tested,Mus musculus [20],5
same,BWD,Mus musculus [21],0 g
CNC(=O)OCc1ncn(-c2ccccc2)c1COC(=O)NC,BWD,Mus musculus [11],-0.4 g
same,Survivors / animals tested,Mus musculus [1],5
same,Survivors / animals tested,Mus musculus [22],5
same,BWD,Mus musculus [13],-1.2 g
same,BWD,Mus musculus [15],-0.8 g
same,Survivors / animals tested,Mus musculus [23],5
same,T/C,Mus musculus [24],99%
same,T/C,Mus musculus [25],95%
same,Survivors / animals tested,Mus musculus [6],5
same,BWD,Mus musculus [17],-0.4 g
same,T/C,Mus musculus [26],99%
same,BWD,Mus musculus [21],0.2 g
same,Survivors / animals tested,Mus musculus [10],5
COc1nc(COC(=O)NC(C)C)c(COC(=O)NC(C)C)n1C,Survivors / animals tested,Mus musculus [27],6
same,Survivors / animals tested,Mus musculus [28],6
same,BWD,Mus musculus [13],-2.6 g
same,BWD,Mus musculus [29],-4.2 g
same,Survivors / animals tested,Mus musculus [30],6
same,BWD,Mus musculus [15],-1 g
same,KE,Mus musculus [31],-0.6
same,KE,Mus musculus [32],0.54
same,Survivors / animals tested,Mus musculus [33],6
same,T/C,Mus musculus [34],130%
same,BWD,Mus musculus [21],-0.1 g
same,BWD,Mus musculus [35],-2.1 g
same,Survivors / animals tested,Mus musculus [36],6
CSc1nc(COC(=O)NC(C)C)c(COC(=O)NC(C)C)n1-c1ccccc1,T/C,Mus musculus [37],95%
same,Survivors / animals tested,Mus musculus [38],6
same,KE,Mus musculus [39],-1.55
same,Survivors / animals tested,Mus musculus [40],6
same,T/C,Mus musculus [41],100%
same,BWD,Mus musculus [2],-2.8 g
same,BWD,Mus musculus [42],-0.2 g
same,Survivors / animals tested,Mus musculus [43],6
same,BWD,Mus musculus [5],-2 g
same,Survivors / animals tested,Mus musculus [44],6
same,BWD,Mus musculus [45],0.6 g
same,BWD,Mus musculus [7],-4.8 g
same,T/C,Mus musculus [26],90%
same,BWD,Mus musculus [8],0.3 g
same,Survivors / animals tested,Mus musculus [46],6
same,KE,Mus musculus [47],-1.64
same,Survivors / animals tested,Mus musculus [48],5
same,T/C,Mus musculus [49],97%

# Source: ChEMBL document CHEMBL1124663, “Design, synthesis, antineoplastic activity, and chemical properties of bis(carbamate) derivatives of 4,5-bis(hydroxymethyl)imidazole” (J Med Chem, 1989)
